# Screening data (PubChem)
# Compounds with a hit are over-represented: about 0.96% of the library has one in this group of screens.
# CIT2-GFP yeast – yeast TOR pathway CIT2-GFP modulation; S. cerevisiae CIT2-GFP strain, flow cytometry, 3 h; 100 means same as DMSO wells; GFP response vs DMSO, % at 10 µM; 320,000 tested, 0.065% active; AID 2029;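 active = GFP response relative to DMSO above a set limit, near the screen mean plus 3 SD, cut at about 150% in these data; inconclusive = Fewer than 70 cells measured for a yeast strain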;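 note: ratio of well median GFP fluorescence to mean of DMSO wells on the plate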
# RPL19A-GFP yeast – yeast TOR pathway RPL19A-GFP modulation. S. cerevisiae RPL19A-GFP strain, flow cytometry, 3 h; active compounds read low. percent response vs DMSO, % at 10 µM. 330,000 tested, 0.3% active;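 active = percent response vs DMSO below 50%; inconclusive = fewer than 70 events counted for the yeast strain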;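 note: median channel GFP fluorescence of the barcoded RPL19A-GFP strain; ratio of sample median GFP to plate DMSO average so 100% = DMSO; lower means less RPL19A-GFP as with rapamycin TOR inhibition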
# T cell HTS – T cell immune modulation candidate; response (vesicle binding), % at 7 µM; 2C CD8+ T cell-vesicle binding, flow cytometry; active compounds read low; AID 2052; 330,000 tested, 0.068% active;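 active = response, share of CD8 T cells binding vesicles, and their 90th percentile fluorescence all below set limits, cut at about 80% in these data, passing the limit was not always enough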;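 note: values below 100% mean blocked vesicle binding to the CD8+ T cells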
#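 Material: murine 2C transgenic CD8+ T lymphocytes / Also added: QL9-peptide-loaded Drosophila micro-vesicles bearing Ld, ICAM-1 and B7-1 / Schedule: binding step 1.5 h, 37 °C, antibody labelling 20 min, ice / Signal: flow cytometry, PE anti-B7-1 (FL2) versus Alexa647 anti-CD8 (FL8), PFA-fixed / Evaluation: percent CD8+ FL2 mean versus row control / Benchmarks: naked versus QL9-loaded vesicles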
# AGP1 TOR yeast – yeast TOR pathway AGP1-GFP modulation; 320,000 tested, 0.02% active; S. cerevisiae AGP1-GFP multiplex flow cytometry, 3 h; GFP as percent of DMSO wells; AID 2066; GFP response vs DMSO, % at 10 µM;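 active = GFP response relative to DMSO above a set limit, near screen average plus 3 SD, cut at about 150% in these data; inconclusive = fewer than 70 cells counted for the yeast strain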;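 note: median GFP channel fluorescence of the gated AGP1 strain per well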
# LAP4-GFP MLPCN – modulators of TOR pathway LAP4-GFP in S. cerevisiae; 320,000 tested, 0.34% active; GFP response vs DMSO, % at 10 µM; AID 2023; S. cerevisiae LAP4-GFP multiplex, flow cytometry GFP, 3 h; median GFP as percent of DMSO wells;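 active = GFP response vs DMSO above a set limit, about the screen mean plus 3 SD, cut at about 150% in these data; inconclusive = under 70 cell events counted for the yeast strain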
# MEP2 TOR yeast – yeast TOR pathway MEP2-GFP modulation; 330,000 tested, 0.51% active; S. cerevisiae MEP2-GFP strain, flow cytometry GFP, 3 h; 100% = DMSO control level; GFP response vs DMSO, % at 10 µM;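 active = GFP response versus DMSO above a set limit, roughly screen mean plus 3 SD, cut at about 180% in these data; inconclusive = fewer than 70 cells counted for a yeast strain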;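 note: median GFP fluorescence of the barcode-gated MEP2-GFP cells per well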
# * marks the source's active call; other numbers are inactive results; i = inactive; ? = inconclusive; / = no result shown; [ ] = another dose, or the depositor's remark.
SMILES,CIT2-GFP yeast,RPL19A-GFP yeast,T cell HTS,AGP1 TOR yeast,LAP4-GFP MLPCN,MEP2 TOR yeast
COc1ccc(-c2nn(-c3ccccc3)cc2C(=O)NC(=S)NNC(=O)c2ccncc2)cc1,107,103,198,101,150*,113
N#CC12COC3(CCCCC3C1(C#N)C#N)OC2=N (configuration not stated),?,48*[may fluoresce violet],293,?,81,182*[may fluoresce violet]
CN1CCN(/N=C/c2ccc(-c3ccccc3)cc2)CC1,101,97,205,103,105,97
COC(=O)CCC(=O)OC1(C)C(=O)C2=CN(C(CO)CO)C(c3ccc(OC)cc3)=CC2=C(Br)C1=O (configuration not stated),88,100,197,102,98,103
COc1ccc(-c2cc(C)no2)cc1S(=O)(=O)Nc1cccc(CN2CCCC2)c1,93,101,i,100,92,100
Cc1cccn2c(=O)c3cc(C(N)=S)c(=N)n(CCCN4CCOCC4)c3nc12,103,25*,790,96,101,146
COc1cccc(OCc2cc(C(=O)N(C)Cc3nccn3C)no2)c1,104,99,304,99,90,106
COc1ccc(S(=O)(=O)NC2CC(=O)N(c3cccc(F)c3)C2)cc1OC (configuration not stated),103,100,281,107,104,99
CCC(C)(C)NC(=O)C(c1ccco1)N(C(=O)CNC(=O)c1cccs1)c1cccnc1 (configuration not stated),?,54,232,41,91,288*[may fluoresce violet]
CN(C)/C=C1\C(=O)Nc2ccccc21,111,/,315,107,96,109
C/C=C/C1=CC(=O)C[C@H](c2ccc3c(c2)OCO3)C1,97,95,293,68,85,92
Cc1cc(C)c(NC(=O)CN2C(=O)NC3(CCCc4ccccc43)C2=O)c(Cl)c1 (configuration not stated),99,97,i,109,117,94
CC1CCCN(CCCNC(=O)C2CCN(S(=O)(=O)N3CCC4(CC3)OCCO4)CC2)C1 (configuration not stated),105,47*,310,18,86,120
Cc1cccc(C)c1N(CC(=O)NCc1ccco1)C(=O)CNS(=O)(=O)c1ccc(F)cc1,106,99,208,97,106,131
Cc1[nH]c(C)c(S(=O)(=O)NCc2ccc(F)cc2)c1C(=O)N1CCCC1,?,47*[may fluoresce violet],303,?,120,438*[may fluoresce violet]
O=C(c1cncc(Br)c1)N1CCN(S(=O)(=O)c2ccccc2)CC1,?,56,276,?,75,234*[may fluoresce violet]
COCc1cc(C)n(CC(=O)Nc2ccccc2OC)c(=O)c1C#N,?,48*[may fluoresce violet],532,?,88,571*[may fluoresce violet]
CCOC(=O)N1CCN(c2cc(=O)n(C3CCCCC3)c(=O)[nH]2)CC1,?,62,203,?,60,266*[may fluoresce violet]
Cc1ccc(N2C(=O)C3C4C=CC(C4)C3C2=O)cc1C (configuration not stated),99,96,152,100,95,99
CCOC(=O)c1sc(-c2ccc(C(F)(F)F)cc2)nc1O,?,88,545,26,140,529*[may fluoresce violet]
CCCCOc1ccc(C(=O)N(Cc2ccco2)C2CCS(=O)(=O)C2)cc1 (configuration not stated),103,101,445,100,101,108
CCC12CC3CC(C1)CC(C(=O)O)(C3)C2,?,56,400,15,101,183*[may fluoresce violet]
Cc1cc(C)c(OCCN2CCCC2)c(Cl)c1,104,104,168,95,78,103
CN1CCN(c2ccc(CNS(=O)(=O)Cc3cccc(C(F)(F)F)c3)cc2)CC1,101,97,174,105,106,97
COc1cccc(CNC(=O)CN2C(=O)CSc3ccc(S(=O)(=O)N4CCOCC4)cc32)c1,95,97,361,100,104,99
CCCCOc1cccc(/C=C(\C#N)C(=O)NC2CC2)c1,120,98,284,83,175*,100
O=C(Cc1ccccc1)N/N=C/c1cccn1-c1ccc([N+](=O)[O-])cc1,?,32*[may fluoresce violet],359,?,?,185*[may fluoresce violet]
